# Screening results (PubChem BioAssay)
# An excerpt weighted towards active compounds, which were near 6.8% of everything screened.
# PHOSPHO1 inh: PubChem AID 1565; Phosphoethanolamine/phosphocholine phosphatase (Homo sapiens), Q8TCT1; recombinant PHOSPHO1, absorbance phosphatase assay; inhibition, % at 13.3 µM; 290,000 compounds, 1.1% hits; in the data active means inhibition above about 60%
# Target sequence (Q8TCT1 whole entry, looked up): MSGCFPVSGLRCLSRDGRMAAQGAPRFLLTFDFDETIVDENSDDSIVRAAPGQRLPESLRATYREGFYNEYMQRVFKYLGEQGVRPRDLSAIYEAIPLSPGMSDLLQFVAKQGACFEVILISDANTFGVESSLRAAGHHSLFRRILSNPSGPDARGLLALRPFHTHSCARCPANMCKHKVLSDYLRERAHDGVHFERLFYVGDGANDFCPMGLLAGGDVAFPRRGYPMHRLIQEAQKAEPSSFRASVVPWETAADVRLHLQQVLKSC
# HSF1 activator: HSF-1 activators, primary screen, NIH3T3-HGL cells, MG132 stress, luminescence, single point. 300,000 compounds, 1.7% hits. activation, % at 9 µM. NIH3T3-HGL HSF-1 luciferase reporter, 8 h; 100% = twice DMSO control signal. AID 504408, 2011;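 active means mean replicate activation of at least 50% with a set share of replicates each reaching 50%; inconclusive means only one of those two conditions met; inactive means mean below 50% and too few replicates reaching it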;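 further: 0% = median of the neutral control wells and 100% = twice that signal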
# ALR H2O2 inh: inhibitors of human ALR sulfhydryl oxidase, primary screen, biochemical, H2O2 detection, HRP-luminol luminescence, single point; purified ALR, DTT oxidation; inhibition, % (test concentration not listed); FAD-linked sulfhydryl oxidase ALR (Homo sapiens), P55789; 290,000 compounds, 3.8% hits;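 active means mean replicate inhibition above about 79%, with every replicate also reaching it, limit read from the data; inconclusive means only one of the two criteria met; inactive means mean below limit and not every replicate reaching it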
# Target sequence (P55789 whole entry, looked up): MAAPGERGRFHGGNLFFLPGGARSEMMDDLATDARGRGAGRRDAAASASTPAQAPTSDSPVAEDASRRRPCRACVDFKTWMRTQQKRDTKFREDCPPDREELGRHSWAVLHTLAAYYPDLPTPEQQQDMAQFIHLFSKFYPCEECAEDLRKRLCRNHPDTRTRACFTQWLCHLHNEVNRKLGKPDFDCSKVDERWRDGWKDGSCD
# AI-2 QS modul: Vibrio harveyi AI-2 quorum sensing modulators, primary screen, JMH597 strain, luminescence/OD600 ratio | Vibrio harveyi JMH597 AI-2 luminescence/OD600 ratio, 9 h; stronger effect = lower value; strain lacks LuxN and CqsS sensors; 0 = neutral-control median | activity change, % at 7.5 µM | 300,000 compounds, 0.4% hits | AID 2094, 2009; in the data active means activity change below about -75%, passing the limit was not always enough; inconclusive means no clear call, values can overlap the other calls;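 further: luminescence divided by OD600 gain over 9 h not by final OD600 alone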
# HSF1 inh: HSF1 inhibitors in luciferase reporter cells, primary screen, cell-based, NIH3T3, luminescence; NIH3T3-HGL HSE-luciferase, MG132-induced, luminescence 8 h; stronger effect = lower value; activity change, negative = inhibition, % at 7.5 µM (by protocol); 300,000 compounds, 0.77% hits; AID 2098, 2009;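 active means more than half of replicate wells show activity change below -50%, luminescence cut by over half; inconclusive means some wells, but at most half, below -50%; inactive means no replicate well below -50%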;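 further: luciferase reports HSF-1 transcriptional activity via heat shock element; 0% = median of DMSO wells and -100% = zero luminescence signal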
# core dimer inh: inhibitors of HCV core protein dimerization, primary screen, biochemical, TR-FRET, high-throughput; TR-FRET GST/Flag-core106 dimerization, 1536-well; inhibition, % at 5 µM; 300,000 compounds, 0.33% hits; AID 1899, 2009;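 active means inhibition above the mean of all tested compounds plus 3 SD, set per screening campaign, cut at about 45% in these data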
#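 Material: Tagged HCV core106 pair (GST and Flag) | Amount: GST-core106 13.5 nM, Flag-core106 17 nM | Medium: KF-containing HEPES buffer, pH 7.45, DTT, CHAPS, BSA | Reagent: Eu donor and XL665 acceptor anti-tag antibodies | Schedule: 4 h at 22.5 °C | Technique: Time-resolved FRET, ex 340 nm, em 617 and 671 nm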
# Starred values were filed as active, the others as inactive; u = inconclusive; x = no result given.
SMILES,PHOSPHO1 inh,HSF1 activator,ALR H2O2 inh,AI-2 QS modul,HSF1 inh,core dimer inh
CN(C)c1ccc(C2N3CC4(C)CN2CC(C)(C3)C4O)cc1 (configuration not stated),0,-10,99*,18,-4,-10
COC(=O)CCc1nc2ccccc2[nH]c1=O,35,-10,-3,18,-1,-1
CCN(CCNC(=O)C1CCCN(S(=O)(=O)c2cnc[nH]2)C1)c1ccccc1 (configuration not stated),11,-2,98*,25,-5,1
COc1cc(C(=O)NCCOc2ccc(F)cc2)c(Br)c(OC)c1OC,32,16,-30,14,-2,-13
O=C(Nc1ccc(-c2nc3ncccc3o2)cc1)c1ccc([N+](=O)[O-])o1,11,151*,x,21,104,7
CCNc1nc(C#N)nc2c1ncn2-c1cc(F)cc(F)c1,x,x,-7,x,x,x
O=C(COC(=O)COc1ccc(Cl)cc1Cl)Nc1cccnc1Cl,3,63*,-5,8,13,-3
CCOc1ccc(NC(=O)CN(C)C(=O)c2cc([N+](=O)[O-])ccc2N2CCOCC2)cc1OCC,x,-4,-15,7,-4,-2
CCCn1c(N2CCN(CC(=O)c3c(C)n(C)c4ccccc34)CC2)nc2c1c(=O)[nH]c(=O)n2C,4,-11,-1,12,-2,3
Cc1cc2nc3ccc(N(C)C)cc3nc2cc1N,x,13,92*,18,3,-11
CCN(CC)c1ccc(C2C(C(C)=O)C(=O)CC(C)(O)C2C(C)=O)cc1 (configuration not stated),x,-15,99*,3,-4,3
CN(C)Cc1c(O)ccc2occ(C(=O)c3ccccc3)c12,2,16,-50,25,20,1
C/C=C/C=C/C(=O)Nc1cccc(C2=NOC3(C2)C[C@H](C(N)=O)N(C(=O)CC(c2ccccc2)c2ccccc2)C3)c1 (some centres not stated),0,0,-1,24,-4,48*
COc1cccc(CNCC(=O)Nc2ccc(N3CCOCC3)cc2)c1,-10,-4,99*,8,-9,7
COc1ccc(C2C(C#N)=C(SCC(=O)Nc3ccc(C)cc3)NC3=C2C(=O)CC(C)(C)C3)cc1 (configuration not stated),89*,30,-25,5,18,36
COc1ccc(OCCC(=O)OCC(=O)NCc2ccco2)cc1,43,4,-3,16,4,85*
O=C(OCC(=O)N1CCCCC1)c1cccs1,x,x,-5,x,x,x
CCC(=O)Nc1ccc2c(c1)nc1n2CCSC1,15,-5,99*,23,3,1
CC(C(=O)NCCCc1ccccc1)n1cccc1C(=O)c1ccccc1 (configuration not stated),70*,14,1,6,13,-15
O=C(O)c1ccccc1C(=O)Nc1nccs1,-34,-8,-14,12,-8,2
Cn1nnnc1Sc1ncnc2scc(-c3ccc(F)cc3)c12,-8,62*,7,6,41,16
CCOC(=O)/C(C#N)=C/c1cccc(C)c1,12,15,-9,1,0,x
Cc1ccccc1NCC(=O)N/N=C/c1ccc([N+](=O)[O-])cc1,-1,-4,x,0,10,3
Cc1cccc(NC2=CC(=O)OC(C)C2)c1 (configuration not stated),12,8,-4,8,6,-5
Cc1c(C(=O)c2ccc(Cl)c(Cl)c2)cnc2cc3c(cc12)OCO3,-10,-5,x,-20,-13,9
SMILES,PHOSPHO1 inh,HSF1 activator,ALR H2O2 inh,AI-2 QS modul,HSF1 inh,core dimer inh
CCOC(=O)C(C)Oc1cc(Cl)c(C=O)cc1OC (configuration not stated),-11,51*,1,17,14,1
COc1ccc(NC(=O)CN2C(=O)C(=O)N(C3CCCC3)C2=O)c(OC)c1,x,x,-2,x,x,x
S=C(N/N=C/c1cccs1)NC1CC2CCC1C2 (configuration not stated),21,64*,0,-3,30,-6
COc1ccc(C2CC2C(C)=O)cc1 (configuration not stated),53,-13,-11,21,-9,-3
COc1cc(/C=C(\C#N)C(=O)N2CCc3ccccc32)ccc1O,-5,36,100*,24,11,-2
Cc1ccc(-c2ccnc(=S)[nH]2)cc1,90*,-17,100*,14,-7,4
Cc1ccc(C(=O)/C=C\C(=O)c2ccc(C)cc2)cc1,8,294*,98*,-22,231,-6
O=C(Nc1ccc(Br)cc1)Nc1ccccc1Cl,33,58*,12,17,25,-6
CC(=O)N[C@@H](Cc1ccc(O)cc1)CN1C(N)=NC[C@@H]1CC(C)C,15,9,8,0,0,-3
Cn1c(=O)c2c(nc(Oc3cccc(O)c3)n2C)n(C)c1=O,x,-80,x,8,-77*,-6
COc1cc(/C=C/C(=O)OCC(=O)NC(=O)NC(C)C)ccc1O,12,-2,99*,21,2,-8
COc1ccccc1-n1c(-c2ccccc2)c[nH]c1=S,37,24,x,33,29,x
COc1ccc2c(c1OC)C(=O)N(c1ccc(F)cc1)C2,28,22,-2,23,21,1
CCOC(=O)c1nn(-c2ccc(C)c(C)c2)cc1O,-18,21,97*,43,24,-1
CC1CCN(C2=NN3C(=N)/C(=C\c4ccc(OC(=O)c5ccco5)cc4)C(=O)N=C3S2)CC1,7,37,12,25,31,-1
COc1ccc(OC)c(/C=N/NC(=O)c2ccc3nc[nH]c3c2)c1,10,5,-5,9,-1,2
COc1ccc(C2c3[nH]c4ccccc4c3C[C@H]3C(=O)N(c4ccccc4C(=O)N4CCC(C(=O)O)CC4)C(=O)N23)cc1 (some centres not stated),3,1,10,7,5,2
O=C(NCc1ccc(Cl)cc1)c1ncn[nH]1,73*,-23,-7,2,-14,-4
CCCCn1c(N)c(N(CCC(C)C)C(=O)C2CCCC2)c(=O)[nH]c1=O,x,x,-4,x,x,x
C=CCn1c(COc2ccc(Cl)cc2)nnc1SCc1ccc(C#N)cc1,88*,7,x,10,-2,17
COc1cc(C(=O)NNC(=O)C2CC2)cc(OC)c1OC,2,-6,1,9,-1,1
O=S(=O)(Cc1ccccc1)C1CCCCC1O (configuration not stated),17,29,-7,-2,2,-3
COc1cc(/C=N/NS(=O)(=O)c2ccc(C)cc2)ccc1OCc1ccc(C(=O)O)cc1,-13,-78,22,6,-75*,10
O=C1CC(Nc2ccc3ccccc3c2)C(=O)N1Cc1ccccc1 (configuration not stated),24,8,-4,5,2,-6
